The subject of assay [1] is Plasmodium falciparum. In words: Inhibition of Plasmodium falciparum Falcipain 2 using Cbz-Phe-Arg-AMC as substrate at 100 uM after 15 mins by spectrofluorometer analysis. The method in brief: (§1)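 Single-concentration screen at 100 and 30 inhibitor concentration, with an equal amount of DMSO as negative control and E-64 as positive control. AMC release from Cbz-Phe-Arg-AMC was followed fluorimetrically (ex 365, em 460 nm) as continuous increase in fluorescence. Percent inhibition is relative to DMSO. At least two independent measurements, each in duplicate.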

Assay [2] concerns the target T1, Procathepsin L (Homo sapiens, UniProt P07711). In words: Inhibition of human cathepsin L using Cbz-Phe-Arg-AMC as substrate by spectrofluorometer analysis.
Target sequence in this assay (P07711 whole entry): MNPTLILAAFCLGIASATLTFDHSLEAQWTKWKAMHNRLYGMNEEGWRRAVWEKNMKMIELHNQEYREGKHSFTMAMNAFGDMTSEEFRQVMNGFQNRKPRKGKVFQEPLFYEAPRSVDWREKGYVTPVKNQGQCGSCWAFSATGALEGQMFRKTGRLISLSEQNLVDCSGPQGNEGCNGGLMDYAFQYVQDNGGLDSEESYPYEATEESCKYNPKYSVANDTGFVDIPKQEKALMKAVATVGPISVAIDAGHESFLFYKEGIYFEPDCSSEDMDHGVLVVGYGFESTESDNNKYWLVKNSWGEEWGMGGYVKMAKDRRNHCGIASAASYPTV
A further assay addresses Cathepsin B (Homo sapiens, UniProt P07858). In words: Inhibition of human cathepsin-B using Cbz-Phe-Arg-AMC as substrate by spectrofluorometer analysis.
Assay [3] concerns Plasmodium falciparum. In words: Inhibition of Plasmodium falciparum Falcipain 2 using Cbz-Phe-Arg-AMC as substrate at 30 uM after 15 mins by spectrofluorometer analysis. The procedure, abridged: as §1
For assay [4], the target named is T1, Procathepsin L. The following applies: 5 to 50 uM.
Target sequence in this assay (P07711 114-333 limits assumed): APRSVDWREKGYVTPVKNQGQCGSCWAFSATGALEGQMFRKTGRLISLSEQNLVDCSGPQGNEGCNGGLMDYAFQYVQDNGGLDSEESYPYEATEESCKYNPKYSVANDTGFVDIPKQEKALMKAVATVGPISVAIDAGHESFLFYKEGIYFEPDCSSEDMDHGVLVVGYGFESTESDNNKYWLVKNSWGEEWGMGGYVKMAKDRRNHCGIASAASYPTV
Assay [5] can be described thus: Inhibition of Plasmodium falciparum Falcipain 2 using Cbz-Phe-Arg-AMC as substrate after 15 mins by spectrofluorometer analysis. The procedure, abridged: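 Continuous progress-curve assay in 50 mM sodium acetate pH 5.5 with 10 mM DTT, Cbz-Phe-Arg-AMC as substrate, inhibitors from DMSO stocks. AMC release read (ex 365, em 460 nm) for 15 min at room temperature. kobs from the fit F = A(1−exp(−kobs·t)) + B. Hyperbolic kobs vs [I] gave kinac and KI; linear plots gave k2nd = kobs/[I]. At least two independent runs, each in duplicate.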

Assay [6] deals with Plasmodium falciparum. As to the kind of experiment: Antiplasmodial activity against Plasmodium falciparum FCBR. The following applies: FCBR/Columbia. The assay is classed as functional, organism-based.

The source made the active and inactive calls. No cut-off for these calls is given here.

The compound `CC(=O)/C=C/CNC(=O)CN1C(=O)[C@@H](CN2CCCCC2)N=C(c2ccccc2)c2ccccc21` displayed an inhibition in the assay with Plasmodium falciparum [1] of 80%. The Ki on Procathepsin L [2] (read-out: Ki) and on Cathepsin B was above 100 µM in each case. The inhibition result in the assay with Plasmodium falciparum [3] was “inactive”.
As for `CC(=O)/C=C/CNC(=O)CN1C(=O)[C@@H](CN2CCOCC2)N=C(c2ccccc2)c2ccccc21`, the Ki at Cathepsin B was above 100 µM.
For `CC(=O)/C=C/CNC(=O)CN1C(=O)[C@@H](COC(=O)Nc2ccc(Cl)cc2C(F)(F)F)N=C(c2ccccc2)c2ccccc21`, the Ki on Procathepsin L [2] (read-out: Ki(app)) came out at 8.6 µM. Also, the inhibition entry on Procathepsin L [4] is “tde”.
In the case of `CC(=O)/C=C/CNC(=O)CN1C(=O)[C@@H](CNCC(C)C)N=C(c2ccccc2)c2ccccc21`, the Ki is above 100 µM in assay [5], above 140 µM at Procathepsin L [2] (read-out: Ki) and above 100 µM on Cathepsin B.
Consider `CC(=O)/C=C/CNC(=O)CN1C(=O)[C@@H](COC(=O)Nc2ccc(Cl)cc2C(F)(F)F)N=C(C)c2ccccc21`, for which, at Procathepsin L [2] (read-out: Ki), the Ki amounted to 82 µM. The same compound returned an IC50 in the assay with Plasmodium falciparum [6] above 100 µM.

For the origin of these results see ChEMBL document CHEMBL1949554, “Peptidomimetics containing a vinyl ketone warhead as falcipain-2 inhibitors” (Eur J Med Chem, 2011).
